In ChEMBL document CHEMBL1122539, “3-Substituent effect and 3-methylene substituent effect on the structure-reactivity relationship of 7 beta-(acylamino)-3-cephem-4-carboxylic acid derivatives studied by carbon-13 and IR spectroscopies” (J Med Chem, 1984):

How the values were obtained:
[1] = Geometrical mean of MIC calculated from MIC values for Escherichia coli NIHJ JC-2 and Klebsiella pneumoniae SRL-1.; type: functional
Outline: (§1)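 Agar dilution on sensitivity test agar with serial twofold antibiotic dilutions. Overnight tryptosoy broth cultures of E. coli NIHJ JC-2 and K. pneumoniae SRL-1 were diluted to about 10^6 cells/mL in the same broth, and one loopful was inoculated. Plates were incubated at 37 °C for 18–20 h. MIC was the lowest concentration inhibiting visible growth. The value is the geometric mean of the two strains' MICs.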

[2] = Dissociation constant (Kobs) obtained from IR spectroscopy; f = Not detected; type: physicochemical
[3] = Rate constant (Kobs) obtained from IR spectroscopy
[4] = Geometrical mean of MIC calculated from MIC values for Escherichia coli NIHJ JC-2 and Klebsiella pneumoniae SRL-1; type: functional; outline: as §1

SMILES | MIC [1] [mg/L] | Log k [2] | 10^2 kobsd (h^-1) [3] | MIC [4] [mg/L]
COC1=C(C(=O)[O-])N2C(=O)C(NC(=O)Cc3ccccc3)C2SC1.[Na+] (stereo not given) | 17.7 | Not detected | – | –
CC1=C(C(=O)[O-])N2C(=O)C(NC(=O)Cc3ccccc3)C2SC1.[Na+] (stereo not given) | – | – | 1.36 hr-1 | 70.7
O=C(Cc1cccs1)[N-]C1C(=O)N2C(C(=O)[O-])=C(C[n+]3ccccc3)CSC12.[Na+] (stereo not given) | – | – | 47.3 obs | –
CC(=O)OCC1=C(C(=O)[O-])N2C(=O)C(NC(=O)Cc3cccs3)C2SC1.[Na+] (stereo not given) | – | – | 11.1 hr-1 | 25
O=C(Cc1ccccc1)NC1C(=O)N2C(C(=O)[O-])=CCSC12.[Na+] (stereo not given) | – | – | 3.1 hr-1 | 8.85
CCOC(=O)CC1=C(C(=O)[O-])N2C(=O)C(NC(=O)Cc3ccccc3)C2SC1.[Na+] (stereo not given) | – | – | 1.82 hr-1 | > 100
CS(=O)(=O)OC1=C(C(=O)[O-])N2C(=O)C(NC(=O)Cc3ccccc3)C2SC1.[Na+] (stereo not given) | – | – | 46.5 hr-1 | 8.84
O=C(Cc1ccccc1)NC1C(=O)N2C(C(=O)[O-])=C(Cl)CSC12.[Na+] (stereo not given) | – | – | 15.2 hr-1 | 12.5
